Key:
MDA-MB-468 = experiment: Growth inhibition of human MDA-MB-468 cells by MTT assay; format: functional
Procedure, shortened: (§1)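 Cells grown in RPMI 1640 with 10% FBS, plated at 2500 cells/well, treated across a dose range; growth read by MTT. GI50 taken from dose–response curves by nonlinear regression, at least three independent experiments.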

MCF7 = experiment: Growth inhibition of human MCF7 cells by MTT assay; format: functional; procedure, shortened: as §1
[1] = Growth inhibition of human SKBR3 cells by MTT assay; format: functional; conditions: SK-BR-3; procedure, shortened: as §1
MDA-MB-231 = experiment: Growth inhibition of human MDA-MB-231 cells by MTT assay; format: functional; procedure, shortened: as §1
LNCaP = experiment: Growth inhibition of human LNCAP cells by MTT assay; format: functional; procedure, shortened: as §1
[2] = Growth inhibition of human CWR22Rv1 cells by MTT assay; format: functional, CWR22R; conditions: 22Rv1; procedure, shortened: as §1
[3] = Growth inhibition of human PC3 cells by MTT assay; format: functional; conditions: PC-3; procedure, shortened: as §1

CC1=C(/C=C/C(C)=C/C=C/C(C)=C\C(=O)NCc2ccc(O)cc2)C(C)(C)CC=C1c1cncnc1
GI50 (MDA-MB-468): 19.1 µM | GI50 (MCF7): 4.96 µM | GI50 [1]: 11.5 µM | GI50 (MDA-MB-231): 11.5 µM

CC1=C(/C=C/C(C)=C/C=C/C(C)=C\C(=O)Nc2ccccc2)C(C)(C)CC=C1c1cncnc1
GI50 (MDA-MB-468): 22.9 µM | GI50 (MCF7): 7.01 µM | GI50 [1]: 31 µM | GI50 (MDA-MB-231): 26.9 µM

CC1=C(/C=C/C(C)=C/C=C/C(C)=C\C(=O)Nc2ccc(O)cc2)C(C)(C)CCC1n1ccnc1 (stereo not drawn)
GI50 (LNCaP): 3.54 µM | GI50 (MDA-MB-468): 6.83 µM | GI50 [2]: 3.89 µM | GI50 (MCF7): 1.99 µM | GI50 [1]: 3.89 µM | GI50 (MDA-MB-231): 13.1 µM | GI50 [3]: 11.7 µM

CC1=C(/C=C/C(C)=C/C=C/C(C)=C\C(=O)NCCc2ccc(O)cc2)C(C)(C)CC=C1c1cccnc1
GI50 (MDA-MB-468): 50.1 µM | GI50 (MCF7): 8.75 µM | GI50 [1]: 42.2 µM | GI50 (MDA-MB-231): 26.9 µM

CC1=C(/C=C/C(C)=C/C=C/C(C)=C/C(=O)Nc2ccc(O)cc2)C(C)(C)CCC1 [FENRETINIDE]
GI50 (MDA-MB-468): 6.02 µM | GI50 (MCF7): 4.65 µM | GI50 [1]: 3.98 µM | GI50 (MDA-MB-231): 11.1 µM

CC(=O)C1=C(O)C=C2Oc3c(C(N)=O)c(O)cc(O)c3[C@@]2(C)C1=O
GI50 (MDA-MB-468): 47.9 µM | GI50 [1]: 26 µM | GI50 (MDA-MB-231): 43.6 µM

CC1=C(/C=C/C(C)=C/C=C/C(C)=C/C(=O)O)C(C)(C)CCC1 [TRETINOIN]
GI50 (MDA-MB-468): 14.1 µM | GI50 [1]: 22.9 µM | GI50 (MDA-MB-231): 14.1 µM

CC1=C(/C=C/C(C)=C/C=C/C(C)=C\C(=O)NCCc2ccc(O)cc2)C(C)(C)CC=C1c1cncnc1
GI50 (MDA-MB-468): 23.4 µM | GI50 (MCF7): 2.96 µM | GI50 [1]: 24 µM | GI50 (MDA-MB-231): 14.5 µM

Source: ChEMBL document CHEMBL3414559, “Novel C-4 heteroaryl 13-cis-retinamide Mnk/AR degrading agents inhibit cell proliferation and migration and induce apoptosis in human breast and prostate cancer cells and suppress growth of MDA-MB-231 human breast and CWR22Rv1 human prostate tumor xenografts in mice” (J Med Chem, 2015)
